Compound activity: PubChem, several laboratories
In the library only some 6.7% were active in any assay of this set; here they are far more common.
CSC inhib: cancer stem cell viability inhibitors, primary screen, luminescence | cancer stem cell-like cells viability | inhibition, % at 7.5 µM | 1.1% of 300,000 active; in the data active means inhibition above about 75%; tested in HMLE shEcad cells
T cruzi inh: inhibitors of intracellular T. cruzi growth, primary screen, luminescence, NIH3T3 host cells; T. cruzi beta-gal in NIH3T3, 90 h; inhibition, % (test concentration not listed); 1.4% of 300,000 active; AID 1885, 2009;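 active means mean inhibition across valid replicates above about 55%, limit read from the data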;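 further: signal also drops with host cell toxicity which is not excluded here; 0% = plate median of DMSO wells and 100% = zero luminescence signal; higher percent means less beta-gal luminescence so fewer parasites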
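Incubation – ≥90 h infection period, 3 h prior cell attachment · System – NIH/3T3 fibroblasts plus reporter T. cruzi · Doses – compound pinned at 50 nL/well, DMSO · Read-out basis – percent inhibition of parasite-derived β-gal signal · Signal – luminescent β-galactosidase signal after 60 min lysis · Also added – 5000 T. cruzi trypomastigotes/well · Medium – Low-serum DMEM with 2% FBS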
Beta apoptosis: inhibitors of cytokine-induced beta cell apoptosis, primary screen, luminescence; INS-1E cytokine-induced death, ATP luminescence, 48 h; percent of positive-control rescue, neutral wells zero; protection from apoptosis, % (test concentration not listed); 0.8% of 300,000 active; AID 435005, 2010;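 active means Every replicate reaches about 75%, or at least half do and their mean reaches it too, limit read from the data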;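 further: 0% = cytokine-treated negative control wells and 100% = positive control rescue; higher means more ATP so stronger rescue from cytokine killing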
GRIN3A LBD mod: binders of NR3A ligand-binding domain, primary screen, biophysical, differential scanning fluorimetry, uHTS; Glutamate receptor ionotropic, NMDA 3A (GRIN3A) ligand-binding domain; NR3A LBD differential scanning fluorimetry, Tm shift; 0% = protein alone, 100% = glycine-bound protein; Tm shift relative to glycine control, % at 25 µM; 2.5% of 340,000 active; AID 1259313, 2017;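 active means melting temperature shift of at least 10% of the positive control shift, at one fixed dose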
CHOP inh: inhibitors of CHOP promoter induction, primary screen, cell-based, unfolded protein response, luciferase reporter | CHO-K1 CHOP-promoter luciferase, tunicamycin-induced, 15-18 h | inhibition, % at 10 µM | 3.8% of 220,000 active;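 active means compounds that reduced the stress-induced luciferase reporter signal by more than about 70% of percent inhibition, limit read from the data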;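 further: 0% = tunicamycin plus vehicle and 100% = wells without tunicamycin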
PREPL inhibitor: PREPL enzyme inhibitors, primary screen, biochemical, fluorescence polarization. Prolyl endopeptidase-like (Homo sapiens), Q4J6C6. recombinant PREPL, fluorescence polarization activity-based probe. inhibition, % at 5.96 µM. 0.68% of 320,000 active; in the data active means inhibition above about 43%;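 further: 0% = enzyme with DMSO and 100% = wells lacking enzyme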
Target sequence (Q4J6C6 whole entry, looked up): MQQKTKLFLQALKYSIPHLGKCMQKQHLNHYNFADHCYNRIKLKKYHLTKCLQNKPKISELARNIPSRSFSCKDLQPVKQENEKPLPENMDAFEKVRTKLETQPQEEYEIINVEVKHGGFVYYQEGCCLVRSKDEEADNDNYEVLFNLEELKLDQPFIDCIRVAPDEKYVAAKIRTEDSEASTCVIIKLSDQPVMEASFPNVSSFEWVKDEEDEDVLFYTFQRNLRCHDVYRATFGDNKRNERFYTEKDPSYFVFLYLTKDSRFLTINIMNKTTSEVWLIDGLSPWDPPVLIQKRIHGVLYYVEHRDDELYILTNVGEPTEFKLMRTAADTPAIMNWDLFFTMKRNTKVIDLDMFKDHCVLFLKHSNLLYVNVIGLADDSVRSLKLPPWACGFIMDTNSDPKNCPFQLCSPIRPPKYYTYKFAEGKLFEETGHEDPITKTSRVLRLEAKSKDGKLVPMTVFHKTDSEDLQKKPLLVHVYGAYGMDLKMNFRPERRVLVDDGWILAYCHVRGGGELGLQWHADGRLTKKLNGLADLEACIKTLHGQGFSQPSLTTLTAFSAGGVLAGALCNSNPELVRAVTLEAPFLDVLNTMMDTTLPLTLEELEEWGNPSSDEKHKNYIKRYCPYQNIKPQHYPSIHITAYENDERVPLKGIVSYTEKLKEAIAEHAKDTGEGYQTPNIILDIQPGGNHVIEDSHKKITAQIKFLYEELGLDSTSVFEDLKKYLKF
Starred values were filed as active, the others as inactive.

`Cc1ccccc1N1CCN(S(=O)(=O)Cc2ccccc2)CC1` gave CSC inhib 2.6, T cruzi inh 15.9, Beta apoptosis -5.9, GRIN3A LBD mod 5.2 and PREPL inhibitor -75.0.
Screening CCCCCn1c(SCC(=O)OCC)nc2cc(C(=O)NCc3ccco3)ccc2c1=O returned CSC inhib 3.5, T cruzi inh 3.9, Beta apoptosis 5.8, GRIN3A LBD mod 0.3, CHOP inh 73.4* and PREPL inhibitor -0.1.
Screening CC(=O)OC1CC2(C)/C(=N\O)CCC2C2CCc3cc(O)ccc3C12 (configuration not stated) returned CSC inhib 1.1, T cruzi inh -0.6, Beta apoptosis 1.2 and GRIN3A LBD mod -0.3.
For O=C(CCC1CCCN(C(=O)c2ccc3[nH]ccc3c2)C1)N1CCN(c2ccccn2)CC1 (configuration not stated) the results were CSC inhib 13.5, T cruzi inh 2.1, Beta apoptosis 3.7, GRIN3A LBD mod 0.1, CHOP inh -9.7 and PREPL inhibitor 21.4.
`O=C1NN=C(c2ccc(Cl)cc2)CC1c1cccc(Br)c1` (configuration not stated) gave CSC inhib 8.2, T cruzi inh -7.8, Beta apoptosis -9.9, GRIN3A LBD mod -10.8, CHOP inh 78.5* and PREPL inhibitor -31.4.
Screening Cc1cc(C)cc(Oc2ccccc2/C=N\O)c1 returned CSC inhib 10.1, T cruzi inh -2.5, Beta apoptosis 2.6, GRIN3A LBD mod -54.6, CHOP inh 72.7* and PREPL inhibitor -7.0.
NNC(=O)c1cc(-c2ccc(O)cc2)nc2ccc(Br)cc12 was read as CSC inhib 2.8, T cruzi inh -7.1, Beta apoptosis 1.4, GRIN3A LBD mod 10.8*, CHOP inh -1.6 and PREPL inhibitor 0.1.
For Cc1cccc(C(=O)Nc2cc(S(=O)(=O)N3CCOCC3)ccc2N2CCCC2)c1 the results were GRIN3A LBD mod -0.1.
Cc1ccc(C)c(N2CCN(CCCNC(=O)CCC(=O)N3CCOc4ccc(Cl)cc43)CC2)c1 was read as CSC inhib 43.8, T cruzi inh 5.1, Beta apoptosis 6.4 and PREPL inhibitor 26.2.
For C=CCOc1ccccc1/C=N/NC(=O)c1ccc(Cl)cc1Cl the results were CSC inhib -14.0, T cruzi inh -4.3, Beta apoptosis 1.3, GRIN3A LBD mod -22.1, CHOP inh 45.5 and PREPL inhibitor 4.7.
CCCCCc1ccc(-c2cn(CN3C(=O)c4ccccc4C3=O)nn2)cc1 was read as CSC inhib 5.4, T cruzi inh 0.1, Beta apoptosis 96.4*, GRIN3A LBD mod 9.9 and PREPL inhibitor -5.7.
C/C(=N\NC(=O)C(C)n1nc(C)c([N+](=O)[O-])c1C)c1ccccc1O (configuration not stated) was read as CSC inhib 15.3, T cruzi inh 27.4, Beta apoptosis 91.6*, GRIN3A LBD mod 5.4, CHOP inh 46.7 and PREPL inhibitor 11.0.
Screening CC(C)c1cccc(C(C)C)c1NC(=O)CN(C)C1CCS(=O)(=O)C1 (configuration not stated) returned Beta apoptosis -4.4, GRIN3A LBD mod -1.2 and PREPL inhibitor -0.5.
For CC(C)CCNC(=O)C1C2C=CC3(CN(Cc4ccccc4Cl)C(=O)C13)O2 (configuration not stated) the results were CSC inhib -10.9, T cruzi inh -1.1, Beta apoptosis -3.0, GRIN3A LBD mod 0.3, CHOP inh 92.0* and PREPL inhibitor -1.8.
S=c1[nH]nc(-c2cc(-c3ccccc3)n[nH]2)n1/N=C/c1ccccc1 was read as CSC inhib -11.5, T cruzi inh 4.9, Beta apoptosis -7.4, GRIN3A LBD mod -8.6, CHOP inh 51.4 and PREPL inhibitor -8.1.
`O=C(Nc1cccc(F)c1)c1c(O)c2ccccc2[nH]c1=O` gave CSC inhib 7.6, T cruzi inh -5.6, Beta apoptosis 2.1, GRIN3A LBD mod 3.0 and PREPL inhibitor 19.9.
`COc1ccc(C(=O)Nc2cc(C(=O)c3ccccc3)c(C)oc2=O)cc1` gave CSC inhib -1.6, T cruzi inh -41.4, GRIN3A LBD mod 1.6, CHOP inh -70.4 and PREPL inhibitor 3.8.
`CC(C)(C)c1ccc(C(=O)Nc2ccc(NC(=O)c3ccco3)cc2)cc1` gave T cruzi inh 9.1, GRIN3A LBD mod 5.7, CHOP inh 72.8* and PREPL inhibitor 2.9.
For N#C/C(=N\Nc1cccc(C(F)(F)F)c1)C(=O)c1csc(-c2cccnc2)n1 the results were CSC inhib 66.1, T cruzi inh -5.0, Beta apoptosis -2.7, GRIN3A LBD mod 11.3*, CHOP inh 6.6 and PREPL inhibitor 13.1.
`CC(C)(C)NC(=O)NC(=O)COC(=O)c1cccc(NS(=O)(=O)c2ccc(F)c(F)c2)c1` gave CSC inhib 7.1, T cruzi inh -2.8, Beta apoptosis -8.0, GRIN3A LBD mod -0.2, CHOP inh 13.9 and PREPL inhibitor 0.0.
`COc1ccc(C(=O)c2cc([N+](=O)[O-])ccc2N2CCOCC2)cc1` gave CSC inhib 39.9, T cruzi inh 15.0, Beta apoptosis 13.4, GRIN3A LBD mod -1.5, CHOP inh -68.7 and PREPL inhibitor 7.7.
O=C(C[n+]1ccc(C(=O)N/N=C/c2ccc(OCc3ccccc3)cc2)cc1)c1ccccc1 was read as CSC inhib 9.9, T cruzi inh 1.0, Beta apoptosis 2.5, GRIN3A LBD mod 4.9, CHOP inh 55.6 and PREPL inhibitor 50.4*.
Screening CSc1ccc(/C=C/C(=O)Nc2ccccc2)cc1 returned CSC inhib 38.0, Beta apoptosis 1.0, GRIN3A LBD mod 20.6*, CHOP inh 84.4* and PREPL inhibitor 17.1.
`COc1ccc(C(=O)N/N=C/C(=O)c2ccccc2)cc1` gave T cruzi inh -1.8 and GRIN3A LBD mod 3.3.
`COc1cc(CCC(=O)OCC(=O)N2CCc3ccccc32)cc(OC)c1OC` gave CSC inhib -10.4, T cruzi inh -3.5, Beta apoptosis -8.6, GRIN3A LBD mod 0.3 and PREPL inhibitor -4.6.
CN(C)/C=C(/C#N)C(=O)c1cccc(Oc2ccc(C(C)(C)C)cc2)c1 was read as CSC inhib -6.8, T cruzi inh 20.0, Beta apoptosis -0.5, GRIN3A LBD mod -13.7, CHOP inh 93.2* and PREPL inhibitor -8.1.
